Active and inactive are the calls of the source. The rule behind the calls is not given here.
Assays:
[1] = Drug localization in endolysosomal compartment of human HT-29 cells assessed as decrease in co-localization efficiency at 5 uM incubated for 2 hrs and measured over 24 hrs using natEu labelled compound by lysotracker green staining based confocal microscopic analysis relative to control; format: ADME, subcellular; details: ht-29, 5 µM
Summary of the method: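 HT-29 cells (1.25 × 10^5/well) loaded with natEu conjugate (5 μM), washed, then chased in fresh medium up to 24 h. Lysotracker Green (100 nM) applied 2 h before each read; cells fixed and imaged confocally at 405/488 nm. Per-cell mean fluorescence and Lysotracker co-localization quantified.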

[2] = Drug retention in kidney of mouse xenografted with human HT-29 cells assessed as reduction in tissue-conjugate adduct formation at 29.6 MBq co-treated with D-lysine at 40 mg/kg measured after 72 hrs using 177Lu labelled compound by SDS-PAGE analysis; format: ADME, organism-based; details: in vivo
[3] = Drug excretion in SCID mouse xenografted with human HT-29 cells pretreated for 1 hr with colchicine at 1 mg/kg, ip followed by 177Lu labelled compound at 0.37 MBq/mouse, iv measured at 24 hrs by gamma counter analysis; format: ADME, organism-based; details: in vivo
Summary of the method: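 Female SCID mice bearing s.c. flank HT-29 xenografts (5 × 10^6 cells in Matrigel, ~80 mm3). Given 10 μCi (0.37 MBq) 177Lu conjugate i.v. by tail vein; groups sacrificed at 4, 24, 72 h. Tissues weighed and gamma-counted as %ID/g, excretion as %ID; n = 5, mean ± SD. Blocking arms: colchicine 1 mg/kg i.p. beforehand, or D-lysine 40 mg/kg co-injected.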

[4] = Ratio of drug uptake in SCID mouse xenograted with human HT-29 cells assessed as tumour retention to drug uptake in lung of SCID mouse xenografted with human HT-29 cells cotreated with D-lysine at 40 mg/kg measured after 24 hrs using 177Lu labelled compound; format: ADME, organism-based, Tumor/Lung; details: in vivo
[5] = Drug uptake in muscle of SCID mouse xenografted with human HT-29 cells using 177Lu labelled compound at 0.37 MBq/mouse, iv co-treated with D-lysine at 40 mg/kg measured at 24 hrs by gamma counter analysis; format: ADME, organism-based, Muscle tissue; details: in vivo
Summary of the method: (§1)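 Female SCID mice bore s.c. HT-29 xenografts (5 × 10^6 cells in Matrigel, about 80 mm3). D-lysine 40 mg/kg was co-injected i.v. with 10 μCi (0.37 MBq) of purified 177Lu-conjugate. Tissues were harvested at 24 h, weighed and gamma-counted, reported as %ID/g; mean ± SD, n = 5.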

[6] = Drug uptake in pancreas of SCID mouse xenografted with human HT-29 cells pretreated for 1 hr with colchicine at 1 mg/kg, ip followed by 177Lu labelled compound at 0.37 MBq/mouse, iv measured at 24 hrs by gamma counter analysis; format: ADME, organism-based; details: in vivo
Summary of the method: (§2)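 HT-29 flank xenografts in female SCID mice (5 × 10^6 cells in Matrigel, about 80 mm3). Colchicine 1 mg/kg was given i.p. before a tail-vein injection of 10 μCi (0.37 MBq) of purified 177Lu-conjugate. Tissues were taken at 24 h, weighed and gamma-counted as %ID/g; mean ± SD, n = 5.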

[7] = Drug uptake in liver of SCID mouse xenografted with human HT-29 cells pretreated for 1 hr with colchicine at 1 mg/kg, ip followed by 177Lu labelled compound at 0.37 MBq/mouse, iv measured at 24 hrs by gamma counter analysis; format: ADME, organism-based; details: in vivo; summary of the method: as §2
[8] = Drug uptake in small intestine of SCID mouse xenografted with human HT-29 cells using 177Lu labelled compound at 0.37 MBq/mouse, iv co-treated with D-lysine at 40 mg/kg measured at 24 hrs by gamma counter analysis; format: ADME, organism-based; details: in vivo
[9] = Drug uptake in large intestine of SCID mouse xenografted with human HT-29 cells using 177Lu labelled compound at 0.37 MBq/mouse, iv co-treated with D-lysine at 40 mg/kg measured at 24 hrs by gamma counter analysis; format: ADME, organism-based; details: in vivo; summary of the method: as §1
[10] = Drug uptake in stomach of SCID mouse xenografted with human HT-29 cells pretreated for 1 hr with colchicine at 1 mg/kg, ip followed by 177Lu labelled compound at 0.37 MBq/mouse, iv measured at 24 hrs by gamma counter analysis; format: ADME, organism-based; details: in vivo
Summary of the method: (§3)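 HT-29 xenograft SCID mice pretreated with colchicine 1 mg/kg i.p., then given 177Lu conjugate i.v. at 10 μCi (0.37 MBq)/mouse. Tissues excised at 24 h, weighed and gamma counted for %ID/g (n = 5, mean ± SD).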

[11] = Ratio of drug uptake in SCID mouse xenograted with human HT-29 cells assessed as tumour retention to drug uptake in large intestine of SCID mouse xenografted with human HT-29 cells cotreated with D-lysine at 40 mg/kg measured after 24 hrs using 177Lu labelled compound; format: ADME, organism-based, Tumor/Large intestine; details: in vivo
Summary of the method: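 Female SCID mice (5 weeks old) carried subcutaneous flank HT-29 xenografts (5 × 10^6 cells in Matrigel), used at about 80 mm3. They received 10 μCi (0.37 MBq) of purified 177Lu-labelled conjugate i.v. by tail vein, with D-lysine 40 mg/kg co-injected. At 24 h p.i., tissues were excised, weighed and gamma-counted, and %ID/g and tumour-to-tissue ratios were calculated (n = 5).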

Procathepsin L = Procathepsin L (Homo sapiens, UniProt P07711); assay: Binding affinity to cathepsin L in human HT-29 cells assessed as intracellular adduct formation at 0.74 MBq incubated for 4 hrs in presence of E-64 using 177Lu labelled compound by SDS-PAGE analysis; format: cell-based; set-up: dose or concentration left out as unconfirmed
Procathepsin L, sequence (P07711 114-333 limits assumed): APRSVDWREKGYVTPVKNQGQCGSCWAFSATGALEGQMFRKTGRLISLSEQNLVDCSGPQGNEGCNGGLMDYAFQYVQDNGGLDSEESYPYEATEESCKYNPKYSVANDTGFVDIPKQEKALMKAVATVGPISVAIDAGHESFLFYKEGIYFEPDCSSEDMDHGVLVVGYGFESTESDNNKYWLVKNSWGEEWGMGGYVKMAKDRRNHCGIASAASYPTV
Summary of the method: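 HT-29 cells (1 × 10^6/well) incubated 4 h at 37 °C with 177Lu conjugate (20 μCi, 0.74 MBq) in 1 mL medium, with or without E-64 (10 μM) or NTSR1 peptide N1 (20 μM). Cells washed and refed; at set times cells pooled, RIPA-lysed with protease inhibitor. Lysates heated 85 °C 2 min, run on 16% tris-glycine SDS-PAGE, and phosphor autoradiography taken after 72 h exposure.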

[12] = Drug uptake in brain of SCID mouse xenografted with human HT-29 cells pretreated for 1 hr with colchicine at 1 mg/kg, ip followed by 177Lu labelled compound at 0.37 MBq/mouse, iv measured at 24 hrs by gamma counter analysis; format: ADME, organism-based; details: in vivo; summary of the method: as §2
[13] = Ratio of drug uptake in SCID mouse xenograted with human HT-29 cells assessed as tumour retention to drug uptake in spleen of SCID mouse xenografted with human HT-29 cells cotreated with D-lysine at 40 mg/kg measured after 24 hrs using 177Lu labelled compound; format: ADME, organism-based, Tumor/Spleen; details: in vivo
[14] = Drug retention in tumor of mouse xenografted with human HT-29 cells assessed as tissue-conjugate adduct formation at 29.6 MBq co-treated with D-lysine at 40 mg/kg measured after 72 hrs using 177Lu labelled compound by SDS-PAGE analysis; format: ADME, organism-based, Neoplasm; details: in vivo
[15] = Drug retention in liver of mouse xenografted with human HT-29 cells assessed as tissue-conjugate adduct formation at 29.6 MBq co-treated with D-lysine at 40 mg/kg measured after 72 hrs using 177Lu labelled compound by SDS-PAGE analysis; format: ADME, organism-based; details: in vivo
[16] = Drug uptake in spleen of SCID mouse xenografted with human HT-29 cells pretreated for 1 hr with colchicine at 1 mg/kg, ip followed by 177Lu labelled compound at 0.37 MBq/mouse, iv measured at 24 hrs by gamma counter analysis; format: ADME, organism-based; details: in vivo; summary of the method: as §3

| Drug uptake [1] | Drug uptake [2] | Drug excretion [3] | Ratio [4] | Drug uptake [5] | Drug uptake [6] | Drug uptake [7] | Drug uptake [8] | Drug uptake [9] | Drug uptake [10] | Ratio [11] | Activity (Procathepsin L) | Drug uptake [12] | Ratio [13] | Drug uptake [14] | Drug uptake [15] | Drug uptake [16] | SMILES |
| --- | --- | --- | --- | --- | --- | --- | --- | --- | --- | --- | --- | --- | --- | --- | --- | --- | --- |
| 20% |  |  |  |  |  |  |  |  |  |  |  |  |  |  |  |  | Cc1cc(O)cc(C)c1C[C@H](NC(=O)[C@@H]1CCCN1C(=O)[C@H](CCCNC(=N)N)NC(=O)[C@H](CCCNC(=N)N)N(C)C(=O)[C@@H]1CCCN1C(=O)[C@H](CCCCN)NC(=O)[C@@H](CO)NC(=O)[C@@H](CO)NC(=O)[C@@H](CO)NC(=O)[C@H](Cc1cn(CCNC(=O)[C@H](CCCNC(=N)N)NC(=O)[C@H](CC(C)C)NC(=O)CCC(=O)O)nn1)NC(=O)CN1CCN(CC(=O)O)CCN(CC(=O)O)CCN(CC(=O)O)CC1)C(=O)N[C@H](C(=O)N[C@@H](CC(C)C)C(=O)O)C(C)(C)C |
|  | 47% | 85 %ID | 15 | 0.07 % ID/g | 0.7 % ID/g | 1.4 % ID/g | 1.47 % ID/g | 0.8 % ID/g | 0.29 % ID/g | 8 | Active | 0.07 % ID/g | 8 | Active | Not Active | 4 % ID/g | Cc1cc(O)cc(C)c1C[C@H](NC(=O)[C@@H]1CCCN1C(=O)[C@H](CCCNC(=N)N)NC(=O)[C@H](CCCNC(=N)N)N(C)C(=O)[C@@H]1CCCN1C(=O)[C@H](CCCCN)NC(=O)[C@@H](CO)NC(=O)[C@@H](CO)NC(=O)[C@@H](CO)NC(=O)[C@H](Cc1cn(CCNC(=O)[C@H](CCCNC(=N)N)NC(=O)[C@H](CC(C)C)NC(=O)C2OC2C(=O)O)nn1)NC(=O)CN1CCN(CC(=O)O)CCN(CC(=O)O)CCN(CC(=O)O)CC1)C(=O)N[C@H](C(=O)N[C@@H](CC(C)C)C(=O)O)C(C)(C)C (some centres not stated) |

— ChEMBL document CHEMBL4350999, “Enhanced tumor retention of NTSR1-targeted agents by employing a hydrophilic cysteine cathepsin inhibitor” (Eur J Med Chem, 2019)
